# Measured values reported in ChEMBL document CHEMBL1129236, “Synthesis and structure-activity relationships of phenylenebis(methylene)-linked bis-tetraazamacrocycles that inhibit human immunodeficiency virus replication. 2. Effect of heteroaromatic linkers on the activity of bicyclams” (J Med Chem, 1996).
# Assays:
# [1] = system: Human immunodeficiency virus 2; assay: Effective concentration against HIV-2(ROD) replication in MT-4 cells; type: functional, organism-based; settings: Human immunodeficiency virus 2, MT4
# Procedure, shortened: (§1)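 MT-4 cells were infected with HIV-1 (III_B) or HIV-2 (ROD) at MOI 0.01 (100 CCID₅₀), or mock-infected, run in parallel. Cells were exposed to various compound concentrations and grown 5 days, then viable cells were counted by MTT colorimetry. EC₅₀ protects 50% of infected cells from cytopathicity; CC₅₀ cuts mock-infected viability by 50%. Values are averages of several experiments.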
# MT4 = assay: Concentration required to reduce the viability of mock infected cells by 50%; type: functional; settings: Homo sapiens; procedure, shortened: as §1
# [2] = system: Human immunodeficiency virus 1; assay: Effective concentration against HIV-1(IIIB) replication in MT-4 cells; type: functional, organism-based; settings: Human immunodeficiency virus 1, MT4; procedure, shortened: as §1
# [3] = pKa was reported; type: physicochemical
# Procedure, shortened: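 Potentiometric titration: a 0.1 mM aqueous solution with 4 equiv HClO₄ at 25 °C, I = 0.1 M (NaClO₄), was titrated with 0.1 M NaOH. The electrode was calibrated with pH 4.00 and 7.00 buffers. UV spectra (400–200 nm, 1 cm path) were also taken at 0.17 mM across pH 1–7, with pH set by HClO₄ in 0.1 M NaClO₄.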
compound,measurement,setting,value
c1ccc2c(CN3CCCNCCNCCCNCC3)cc(CN3CCCNCCNCCCNCC3)cc2c1,EC50,[1],0.0786 µM
same,CC50,MT4,207 µM
same,EC50,[2],0.157 µM
c1ccc2c(CN3CCCNCCNCCCNCC3)cc(CN3CCCNCCNCCCNCC3)nc2c1,EC50,[1],4.27 µM
same,CC50,MT4,> 419 µM
same,EC50,[2],3.77 µM
COC(=O)c1cc(CN2CCCNCCNCCCNCC2)ccc1CN1CCCNCCNCCCNCC1,EC50,[1],0.59 µM
same,CC50,MT4,> 198 µM
same,EC50,[2],0.682 µM
c1cc(CN2CCCNCCNCCCNCC2)ccc1CN1CCCNCCNCCCNCC1 [PLERIXAFOR],EC50,[1],0.0059 µM
same,CC50,MT4,> 421 µM
c1ccc(C2CCNCCNCCCNCCN2)nc1 (centres undefined),pKa,[3],< 3
c1nc(CN2CCCNCCNCCCNCC2)cnc1CN1CCCNCCNCCCNCC1,EC50,[1],106 µM
same,CC50,MT4,> 203 µM
same,EC50,[2],139 µM
O=C(O)c1cc(CN2CCCNCCNCCCNCC2)cc(CN2CCCNCCNCCCNCC2)c1,EC50,[1],> 203 µM
same,CC50,MT4,> 200 µM
same,EC50,[2],> 203 µM
c1ccc(CCC2CNCCNCCCNCCNC2)nc1,pKa,[3],5.32
c1cc(CN2CCCNCCNCCCNCC2)ncc1CN1CCCNCCNCCCNCC1,EC50,[1],2.19 µM
same,CC50,MT4,18 µM
same,EC50,[2],0.908 µM
c1ccc(-c2cc(CN3CCCNCCNCCCNCC3)cc(CN3CCCNCCNCCCNCC3)c2)cc1,CC50,MT4,> 198 µM
c1ncc(CN2CCCNCCNCCCNCC2)nc1CN1CCCNCCNCCCNCC1,EC50,[1],0.0174 µM
same,CC50,MT4,> 203 µM
same,EC50,[2],0.0261 µM
c1cc(CN2CCCNCCNCCCNCC2)cc(CN2CCCNCCNCCCNCC2)c1,CC50,MT4,> 421 µM
c1ccc(-c2cc(CN3CCCNCCNCCCNCC3)cc(CN3CCCNCCNCCCNCC3)n2)cc1,EC50,[1],0.02 µM
same,CC50,MT4,> 203 µM
same,EC50,[2],0.0398 µM
O=C(O)c1cc(CN2CCCNCCNCCCNCC2)ccc1CN1CCCNCCNCCCNCC1,EC50,[1],> 200 µM
same,CC50,MT4,> 200 µM
same,EC50,[2],> 200 µM
c1ncc(CN2CCCNCCNCCCNCC2)cc1CN1CCCNCCNCCCNCC1,EC50,[1],0.071 µM
same,CC50,MT4,> 395 µM
same,EC50,[2],0.0316 µM
Nc1cc(CN2CCCNCCNCCCNCC2)cc(CN2CCCNCCNCCCNCC2)c1,EC50,[1],0.039 µM
same,CC50,MT4,> 194 µM
same,EC50,[2],0.0468 µM
c1cc(CN2CCCNCCNCCCNCC2)nc(CN2CCCNCCNCCCNCC2)c1,EC50,[1],0.0654 µM
same,CC50,MT4,> 409 µM
same,EC50,[2],0.0245 µM
Oc1cccnc1C1CCNCCNCCCNCCN1 (centres undefined),pKa,[3],3.6
Nc1cc(CN2CCCNCCNCCCNCC2)ccc1CN1CCCNCCNCCCNCC1,EC50,[1],0.0934 µM
same,CC50,MT4,> 179 µM
same,EC50,[2],0.187 µM
c1cc(CN2CCCNCCNCCCNCC2)cc(CN2CCCNCCNCCCNCC2)n1,EC50,[1],16.4 µM
same,CC50,MT4,17 µM
same,EC50,[2],16.4 µM
